Values after ≈ are worked out from the molar mass of the structure shown.
System: Trichophyton benhamiae
Assay: Minimum inhibitory concentration against Trichophyton mentagrophyte IFO 5810
Format: functional
Details: not given
Outline: (§1)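 Agar dilution on Sabouraud's glucose agar. Inocula 1×10^6 cells/mL for the yeast strains (C. albicans IFO 1060, 1388) and 1×10^6 conidia/mL for the dermatophytes (T. mentagrophytes IFO 5809, 5810; T. rubrum IFO 5467, 5807). MIC in μg/mL, lowest value of duplicated experiments.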

MIC [µg/mL] | SMILES
0.4 (≈ 1.16 µM) | Clc1ccccc1C(c1ccccc1)(c1ccccc1)n1ccnc1 [CLOTRIMAZOLE]

System: Aspergillus fumigatus
Assay: Minimum inhibitory concentration against Aspergillus fumigatus
Format: functional
Details: not given
Outline: (§2)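 Broth microdilution in Sabouraud's glucose broth. Final inocula 1×10^5 cells/mL for the yeast (C. albicans) and 1×10^5 conidia/mL for the mold (A. fumigatus) and the dermatophyte (T. asteroides). MIC read as the fungistatic end point. Lowest value of duplicated experiments.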

MIC [µg/mL] | SMILES
> 100 | CC(C)(n1ccnc1)n1ccnc1

System: Candida albicans
Assay: Minimum inhibitory concentration against Candida albicans IFO 1388
Format: functional
Details: not given
Outline: as §1

MIC [µg/mL] | SMILES
12.5 (≈ 40.2 µM) | C=C(c1cc(Cl)ccc1OCc1ccccc1)n1ccnc1
12.5 (≈ 34.8 µM) | CC=C(c1ccccc1OCc1ccc(Cl)c(Cl)c1)n1ccnc1
12.5 (≈ 36.2 µM) | C=C(c1cc(Cl)ccc1OCc1ccc(Cl)cc1)n1ccnc1
12.5 (≈ 38.5 µM) | C/C=C(/c1ccccc1OCc1ccc(Cl)cc1)n1ccnc1
12.5 (≈ 40.2 µM) | C=C(c1ccccc1OCc1ccc(Cl)cc1)n1ccnc1
12.5 (≈ 36.9 µM) | CC(C)=C(c1ccccc1OCc1ccc(Cl)cc1)n1ccnc1
12.5 (≈ 38.5 µM) | C/C=C(\c1ccccc1OCc1ccc(Cl)cc1)n1ccnc1
12.5 (≈ 36.2 µM) | Clc1ccccc1C(c1ccccc1)(c1ccccc1)n1ccnc1 [CLOTRIMAZOLE]

SMILES | MIC [µg/mL]
C=C(c1ccccc1OCc1cccc(Cl)c1)n1ccnc1 [CROCONAZOLE] | 12.5 (≈ 40.2 µM)

System: Trichophyton benhamiae
Assay: Minimum inhibitory concentration against Trichophyton mentagrophyte IFO 5809
Format: functional
Details: not given
Outline: as §1

MIC [µg/mL] | SMILES
0.8 (≈ 2.32 µM) | Clc1ccccc1C(c1ccccc1)(c1ccccc1)n1ccnc1 [CLOTRIMAZOLE]

System: Trichophyton benhamiae
Assay: (§3) Minimum inhibitory concentration against Trichophyton asteroides
Format: functional
Details: not given
Outline: as §2

MIC [µg/mL] | SMILES
0.1 (≈ 0.322 µM) | C=C(c1cc(Cl)ccc1OCc1ccccc1)n1ccnc1
0.1 (≈ 0.278 µM) | CC=C(c1ccccc1OCc1ccc(Cl)c(Cl)c1)n1ccnc1
0.1 (≈ 0.29 µM) | C=C(c1cc(Cl)ccc1OCc1ccc(Cl)cc1)n1ccnc1
0.1 (≈ 0.308 µM) | C/C=C(/c1ccccc1OCc1ccc(Cl)cc1)n1ccnc1
0.1 (≈ 0.322 µM) | C=C(c1ccccc1OCc1ccc(Cl)cc1)n1ccnc1
0.1 (≈ 0.295 µM) | CC(C)=C(c1ccccc1OCc1ccc(Cl)cc1)n1ccnc1
0.1 (≈ 0.308 µM) | C/C=C(\c1ccccc1OCc1ccc(Cl)cc1)n1ccnc1

SMILES | MIC [µg/mL]
C=C(c1ccccc1OCc1cccc(Cl)c1)n1ccnc1 [CROCONAZOLE] | 0.1 (≈ 0.322 µM)

System: not listed separately
Assay: as §3
Format: functional
Details: Trichophyton benhamiae
Outline: as §2

MIC [µg/mL] | SMILES
> 100 | CC(C)(n1ccnc1)n1ccnc1

System: Trichophyton rubrum
Assay: Minimum inhibitory concentration against Trichophyton rubrum IFO 5467
Format: functional
Details: not given
Outline: as §1

MIC [µg/mL] | SMILES
0.8 (≈ 2.23 µM) | CC=C(c1ccccc1OCc1ccc(Cl)c(Cl)c1)n1ccnc1
0.8 (≈ 2.32 µM) | C=C(c1cc(Cl)ccc1OCc1ccc(Cl)cc1)n1ccnc1
0.8 (≈ 2.46 µM) | C/C=C(/c1ccccc1OCc1ccc(Cl)cc1)n1ccnc1
0.8 (≈ 2.57 µM) | C=C(c1ccccc1OCc1ccc(Cl)cc1)n1ccnc1
1.6 (≈ 4.72 µM) | CC(C)=C(c1ccccc1OCc1ccc(Cl)cc1)n1ccnc1
0.8 (≈ 2.46 µM) | C/C=C(\c1ccccc1OCc1ccc(Cl)cc1)n1ccnc1
0.8 (≈ 2.32 µM) | Clc1ccccc1C(c1ccccc1)(c1ccccc1)n1ccnc1 [CLOTRIMAZOLE]

SMILES | MIC [µg/mL]
C=C(c1ccccc1OCc1cccc(Cl)c1)n1ccnc1 [CROCONAZOLE] | 0.4 (≈ 1.29 µM)

System: Aspergillus fumigatus
Assay: Minimum inhibitory concentration (MIC) against Aspergillus fumigatus
Format: functional
Details: not given
Outline: as §2

MIC [µg/mL] | SMILES
3.1 (≈ 9.97 µM) | C=C(c1cc(Cl)ccc1OCc1ccccc1)n1ccnc1
0.4 (≈ 1.11 µM) | CC=C(c1ccccc1OCc1ccc(Cl)c(Cl)c1)n1ccnc1
3.1 (≈ 8.98 µM) | C=C(c1cc(Cl)ccc1OCc1ccc(Cl)cc1)n1ccnc1
3.1 (≈ 9.54 µM) | C/C=C(/c1ccccc1OCc1ccc(Cl)cc1)n1ccnc1
3.1 (≈ 9.97 µM) | C=C(c1ccccc1OCc1ccc(Cl)cc1)n1ccnc1
6.2 (≈ 18.3 µM) | CC(C)=C(c1ccccc1OCc1ccc(Cl)cc1)n1ccnc1
3.1 (≈ 9.54 µM) | C/C=C(\c1ccccc1OCc1ccc(Cl)cc1)n1ccnc1

SMILES | MIC [µg/mL]
C=C(c1ccccc1OCc1cccc(Cl)c1)n1ccnc1 [CROCONAZOLE] | 3.1 (≈ 9.97 µM)

System: Trichophyton benhamiae
Assay: Minimum inhibitory concentration against Trichophyton mentagrophytes IFO 5809
Format: functional, Arthroderma benhamiae
Details: not given
Outline: as §1

MIC [µg/mL] | SMILES
1.6 (≈ 5.15 µM) | C=C(c1cc(Cl)ccc1OCc1ccccc1)n1ccnc1
0.8 (≈ 2.23 µM) | CC=C(c1ccccc1OCc1ccc(Cl)c(Cl)c1)n1ccnc1
1.6 (≈ 4.63 µM) | C=C(c1cc(Cl)ccc1OCc1ccc(Cl)cc1)n1ccnc1
1.6 (≈ 4.93 µM) | C/C=C(/c1ccccc1OCc1ccc(Cl)cc1)n1ccnc1
1.6 (≈ 5.15 µM) | C=C(c1ccccc1OCc1ccc(Cl)cc1)n1ccnc1
1.6 (≈ 4.72 µM) | CC(C)=C(c1ccccc1OCc1ccc(Cl)cc1)n1ccnc1
0.8 (≈ 2.46 µM) | C/C=C(\c1ccccc1OCc1ccc(Cl)cc1)n1ccnc1

SMILES | MIC [µg/mL]
C=C(c1ccccc1OCc1cccc(Cl)c1)n1ccnc1 [CROCONAZOLE] | 0.8 (≈ 2.57 µM)

System: Trichophyton benhamiae
Assay: Minimum inhibitory concentration against Trichophyton mentagrophytes IFO 5810
Format: functional, Arthroderma benhamiae
Details: not given
Outline: as §1

MIC [µg/mL] | SMILES
1.6 (≈ 5.15 µM) | C=C(c1cc(Cl)ccc1OCc1ccccc1)n1ccnc1
0.8 (≈ 2.23 µM) | CC=C(c1ccccc1OCc1ccc(Cl)c(Cl)c1)n1ccnc1
1.6 (≈ 4.63 µM) | C=C(c1cc(Cl)ccc1OCc1ccc(Cl)cc1)n1ccnc1
0.8 (≈ 2.46 µM) | C/C=C(/c1ccccc1OCc1ccc(Cl)cc1)n1ccnc1
0.8 (≈ 2.57 µM) | C=C(c1ccccc1OCc1ccc(Cl)cc1)n1ccnc1
0.8 (≈ 2.36 µM) | CC(C)=C(c1ccccc1OCc1ccc(Cl)cc1)n1ccnc1
0.8 (≈ 2.46 µM) | C/C=C(\c1ccccc1OCc1ccc(Cl)cc1)n1ccnc1

SMILES | MIC [µg/mL]
C=C(c1ccccc1OCc1cccc(Cl)c1)n1ccnc1 [CROCONAZOLE] | 0.8 (≈ 2.57 µM)

System: Candida albicans
Assay: Minimum inhibitory concentration (MIC) against Candida albicans
Format: functional
Details: not given
Outline: as §2

MIC [µg/mL] | SMILES
6.2 (≈ 19.9 µM) | C=C(c1cc(Cl)ccc1OCc1ccccc1)n1ccnc1
6.2 (≈ 17.3 µM) | CC=C(c1ccccc1OCc1ccc(Cl)c(Cl)c1)n1ccnc1
> 100 | CC(C)(n1ccnc1)n1ccnc1
12.5 (≈ 36.2 µM) | C=C(c1cc(Cl)ccc1OCc1ccc(Cl)cc1)n1ccnc1
6.2 (≈ 19.1 µM) | C/C=C(/c1ccccc1OCc1ccc(Cl)cc1)n1ccnc1
6.2 (≈ 19.9 µM) | C=C(c1ccccc1OCc1ccc(Cl)cc1)n1ccnc1
3.1 (≈ 9.15 µM) | CC(C)=C(c1ccccc1OCc1ccc(Cl)cc1)n1ccnc1
6.2 (≈ 19.1 µM) | C/C=C(\c1ccccc1OCc1ccc(Cl)cc1)n1ccnc1

SMILES | MIC [µg/mL]
C=C(c1ccccc1OCc1cccc(Cl)c1)n1ccnc1 [CROCONAZOLE] | 3.1 (≈ 9.97 µM)

System: Trichophyton rubrum
Assay: Minimum inhibitory concentration against Trichophyton rubrum IFO 5807
Format: functional
Details: not given
Outline: as §1

MIC [µg/mL] | SMILES
0.8 (≈ 2.57 µM) | C=C(c1cc(Cl)ccc1OCc1ccccc1)n1ccnc1
0.8 (≈ 2.23 µM) | CC=C(c1ccccc1OCc1ccc(Cl)c(Cl)c1)n1ccnc1
0.8 (≈ 2.32 µM) | C=C(c1cc(Cl)ccc1OCc1ccc(Cl)cc1)n1ccnc1
1.6 (≈ 4.93 µM) | C/C=C(/c1ccccc1OCc1ccc(Cl)cc1)n1ccnc1
0.8 (≈ 2.57 µM) | C=C(c1ccccc1OCc1ccc(Cl)cc1)n1ccnc1
0.8 (≈ 2.36 µM) | CC(C)=C(c1ccccc1OCc1ccc(Cl)cc1)n1ccnc1
0.8 (≈ 2.46 µM) | C/C=C(\c1ccccc1OCc1ccc(Cl)cc1)n1ccnc1
0.8 (≈ 2.32 µM) | Clc1ccccc1C(c1ccccc1)(c1ccccc1)n1ccnc1 [CLOTRIMAZOLE]

SMILES | MIC [µg/mL]
C=C(c1ccccc1OCc1cccc(Cl)c1)n1ccnc1 [CROCONAZOLE] | 0.4 (≈ 1.29 µM)

System: Trichophyton rubrum
Assay: Minimum inhibitory concentration against Trichophyton rubrum IFO 5467
Details: not given

MIC [µg/mL] | SMILES
1.6 (≈ 5.15 µM) | C=C(c1cc(Cl)ccc1OCc1ccccc1)n1ccnc1

System: Candida albicans
Assay: Minimum inhibitory concentration against Candida albicans IFO 1060
Format: functional
Details: not given
Outline: as §1

MIC [µg/mL] | SMILES
12.5 (≈ 40.2 µM) | C=C(c1cc(Cl)ccc1OCc1ccccc1)n1ccnc1
6.3 (≈ 17.5 µM) | CC=C(c1ccccc1OCc1ccc(Cl)c(Cl)c1)n1ccnc1
12.5 (≈ 36.2 µM) | C=C(c1cc(Cl)ccc1OCc1ccc(Cl)cc1)n1ccnc1
12.5 (≈ 38.5 µM) | C/C=C(/c1ccccc1OCc1ccc(Cl)cc1)n1ccnc1
6.3 (≈ 20.3 µM) | C=C(c1ccccc1OCc1ccc(Cl)cc1)n1ccnc1
12.5 (≈ 36.9 µM) | CC(C)=C(c1ccccc1OCc1ccc(Cl)cc1)n1ccnc1
12.5 (≈ 38.5 µM) | C/C=C(\c1ccccc1OCc1ccc(Cl)cc1)n1ccnc1
6.3 (≈ 18.3 µM) | Clc1ccccc1C(c1ccccc1)(c1ccccc1)n1ccnc1 [CLOTRIMAZOLE]

SMILES | MIC [µg/mL]
C=C(c1ccccc1OCc1cccc(Cl)c1)n1ccnc1 [CROCONAZOLE] | 6.3 (≈ 20.3 µM)

From ChEMBL document CHEMBL1123801, “Synthesis and antifungal activity of new 1-vinylimidazoles” (1987)
